ChEMBL document CHEMBL1143876, “Synthesis, analgesic, anti-inflammatory, and antimicrobial activity of some novel pyrimido[4,5-b]quinolin-4-ones” (2008)

How the values were obtained:
Mus musculus [1] = assay: Analgesic activity against acetic acid-induced abdominal constriction in Swiss albino mouse at 15 mg/kg, po after 20 mins by writhing test relative to acetylsalicylic acid; type: functional, Abdomen
Procedure, shortened: (§1)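 Mice of both sexes, 25–30 g, dosed orally in 10% v/v Tween 80 in water. Test agents were given at 15 mg/kg and acetylsalicylic acid at 100 mg/kg. 30 min later, 0.7% acetic acid (10 ml/kg) ip. Writhes counted over 20 min; six per group. % protection = (control mean − treated mean)/control mean ×100; means ± SE.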

Pseudomonas aeruginosa [2] = assay: Antimicrobial activity against Pseudomonas aeruginosa at 50 ug/disk after 24 to 28 hrs; type: functional; details: read-out: IZ
Procedure, shortened: (§2)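 Agar disk diffusion: 5 mm paper disks loaded with 50 µg/disk in DMSO. Inhibition zones read after 24–28 h at 37 °C for bacteria, or 5 days at 28 °C for clinical Candida isolates grown on Sabouraud dextrose agar. Zone graded 6–10 mm slight, 11–15 mm moderate, >15 mm high. Reference disks: nalidixic acid 30 µg, nystatin 100 U.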

Klebsiella pneumoniae [3] = assay: Antimicrobial activity against Klebsiella pneumoniae; type: functional
Procedure, shortened: (§3)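 MIC found by disk diffusion using disks carrying varying amounts of compound per disk, in DMSO. Incubated 24–28 h at 37 °C for bacteria and 5 days at 28 °C for Candida. MIC given in µg/disk.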

Rattus norvegicus [4] = assay: Antiinflammatory activity against carrageenan-induced paw edema in Sprague-Dawley rat at 15 mg/kg, po relative to indomethacin after 3 hrs; type: functional
Procedure, shortened: (§4)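 Adult male rats, 150–180 g, six per group. Oral dose 1 h before 0.1 ml 1% carrageenin sc into the left hind footpad: test agents 15 mg/kg as suspension, indomethacin 10 mg/kg; vehicle 10% Tween 80. Paw volume by plethysmometer before injection, then hourly for 4 h. Edema % = (Vt−Vc)/Vc; inhibition % = (Ec−Et)/Ec. Potency taken relative to indomethacin. Means ± SE.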

Rattus norvegicus [5] = assay: Antiinflammatory activity against carrageenan-induced paw edema in Sprague-Dawley rat at 15 mg/kg, po after 1 hr; type: functional; procedure, shortened: as §4
Staphylococcus aureus [6] = assay: Antimicrobial activity against Staphylococcus aureus; type: functional; procedure, shortened: as §3
Rattus norvegicus [7] = assay: Antiinflammatory activity against carrageenan-induced paw edema in Sprague-Dawley rat at 15 mg/kg, po relative to indomethacin after 4 hrs; type: functional; procedure, shortened: as §4
Mus musculus [8] = assay: Analgesic activity in Swiss albino mouse assessed as reaction time at 15 mg/kg, po after 60 mins by hot plate test; type: functional
Procedure, shortened: (§5)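 Mice of both sexes, 25–30 g, on a hot plate at 53 ± 0.5 °C; reaction time taken to hind-paw lick or jump, 60 s cut-off. Baseline read before dosing. Oral dosing in 10% v/v Tween 80 in water: test agents 15 mg/kg, acetylsalicylic acid 100 mg/kg. Re-read at 15, 30, 60 and 90 min; means ± SE.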

Pseudomonas aeruginosa [9] = assay: Antimicrobial activity against Pseudomonas aeruginosa; type: functional; procedure, shortened: as §3
Rattus norvegicus [10] = assay: Antiinflammatory activity against carrageenan-induced paw edema in Sprague-Dawley rat at 15 mg/kg, po relative to indomethacin after 1 hr; type: functional; procedure, shortened: as §4
Staphylococcus aureus [11] = assay: Antimicrobial activity against Staphylococcus aureus at 50 ug/disk after 24 to 28 hrs; type: functional; details: read-out: IZ; procedure, shortened: as §2
Rattus norvegicus [12] = assay: Antiinflammatory activity against carrageenan-induced paw edema in Sprague-Dawley rat at 15 mg/kg, po after 2 hrs; type: functional; procedure, shortened: as §4
Klebsiella pneumoniae [13] = assay: Antimicrobial activity against Klebsiella pneumoniae at 50 ug/disk after 24 to 28 hrs; type: functional; details: read-out: IZ; procedure, shortened: as §2
Mus musculus [14] = assay: Analgesic activity against acetic acid-induced abdominal constriction in Swiss albino mouse at 15 mg/kg, po after 20 mins by writhing test; type: functional, Abdomen; procedure, shortened: as §1
Mus musculus [15] = assay: Analgesic activity in Swiss albino mouse assessed as reaction time at 15 mg/kg, po after 90 mins by hot plate test; type: functional; procedure, shortened: as §5
Escherichia coli [16] = assay: Antimicrobial activity against Escherichia coli at 50 ug/disk after 24 to 28 hrs; type: functional; details: read-out: IZ; procedure, shortened: as §2
Rattus norvegicus [17] = assay: Antiinflammatory activity against carrageenan-induced paw edema in Sprague-Dawley rat at 15 mg/kg, po after 3 hrs; type: functional; procedure, shortened: as §4
Rattus norvegicus [18] = assay: Antiinflammatory activity against carrageenan-induced paw edema in Sprague-Dawley rat at 15 mg/kg, po relative to indomethacin after 2 hrs; type: functional; procedure, shortened: as §4
Escherichia coli [19] = assay: Antimicrobial activity against Escherichia coli; type: functional; procedure, shortened: as §3
Mus musculus [20] = assay: Analgesic activity in Swiss albino mouse assessed as reaction time at 15 mg/kg, po after 30 mins by hot plate test; type: functional; procedure, shortened: as §5
Rattus norvegicus [21] = assay: Antiinflammatory activity against carrageenan-induced paw edema in Sprague-Dawley rat at 15 mg/kg, po after 4 hrs; type: functional; procedure, shortened: as §4
Nakaseomyces glabratus = assay: Antimicrobial activity against Candida glabrata at 50 ug/disk after 5 days; type: functional; procedure, shortened: as §2
Mus musculus [22] = assay: Analgesic activity in Swiss albino mouse assessed as reaction time at 100 mg/kg, po after 90 mins by hot plate test; type: functional; procedure, shortened: as §5
Mus musculus [23] = assay: Analgesic activity in Swiss albino mouse assessed as reaction time at 100 mg/kg, po after 60 mins by hot plate test; type: functional; procedure, shortened: as §5
Mus musculus [24] = assay: Analgesic activity against acetic acid-induced abdominal constriction in Swiss albino mouse at 100 mg/kg, po after 20 mins by writhing test; type: functional, Abdomen; procedure, shortened: as §1
Mus musculus [25] = assay: Analgesic activity in Swiss albino mouse assessed as reaction time at 100 mg/kg, po after 30 mins by hot plate test; type: functional; procedure, shortened: as §5
Candida albicans = assay: Antimicrobial activity against Candida albicans at 50 ug/disk after 5 days; type: functional; details: 120 h, read-out: IZ; procedure, shortened: as §2

| Compound | Activity (Mus musculus [1]) [%] | zone of inhibition at 50 µg/disc (Pseudomonas aeruginosa [2]) [mm] | Time (Mus musculus [8]) [s] | zone of inhibition at 50 µg/disc (Staphylococcus aureus [11]) [mm] | zone of inhibition at 50 µg/disc (Klebsiella pneumoniae [13]) [mm] | Activity (Mus musculus [14]) [%] | Time (Mus musculus [15]) [s] | zone of inhibition at 50 µg/disc (Escherichia coli [16]) [mm] | Time (Mus musculus [20]) [s] | further results |
| --- | --- | --- | --- | --- | --- | --- | --- | --- | --- | --- |
| Nc1n[nH]c2nc3nc4c(c(-c5ccccc5)c3c(=O)n12)CCCC4 | 110.44 | 22 | 6.74 | 21 | 22 | 57.1 | 7.62 | 20 | 5.14 | MIC (Klebsiella pneumoniae [3]): 30 µg; inhibition in vivo at 15 mg/kg (Rattus norvegicus [4]): 6.6%; inhibition in vivo at 15 mg/kg (Rattus norvegicus [5]): 10.1%; MIC (Staphylococcus aureus [6]): 30 µg; inhibition in vivo at 15 mg/kg (Rattus norvegicus [7]): 20.5%; MIC (Pseudomonas aeruginosa [9]): 30 µg; inhibition in vivo at 15 mg/kg (Rattus norvegicus [10]): 17.7%; inhibition in vivo at 15 mg/kg (Rattus norvegicus [12]): 1.2%; inhibition in vivo at 15 mg/kg (Rattus norvegicus [17]): 2.8%; inhibition in vivo at 15 mg/kg (Rattus norvegicus [18]): 2.1%; MIC (Escherichia coli [19]): 30 µg; inhibition in vivo at 15 mg/kg (Rattus norvegicus [21]): 9.5% |
| CCn1cc(C(=O)O)c(=O)c2ccc(C)nc21 [NALIDIXIC ACID] | – | 25 | – | 25 | 25 | – | – | 24 | – | – |
| NYSTATIN | – | – | – | – | – | – | – | – | – | inhibition zone (IZ) (Nakaseomyces glabratus): 19 mm |
| CC(=O)Oc1ccccc1C(=O)O [ASPIRIN] | – | – | – | – | – | – | – | – | – | Time (Mus musculus [22]): 13.15 s; Time (Mus musculus [23]): 11.39 s; Activity (Mus musculus [24]): 51.7%; Time (Mus musculus [25]): 10.03 s |
| O=c1[nH]c(N/N=C\c2ccccc2)nc2nc3c(c(-c4ccccc4)c12)CCCC3 | 67.51 | 14 | 12.52 | 16 | 18 | 34.9 | 12.68 | 15 | 10.08 | zone of inhibition at 50 µg/disc (Nakaseomyces glabratus; 120 h, read-out: IZ): 7 mm; zone of inhibition at 50 µg/disc (Candida albicans): 7 mm |
| O=c1[nH]c(=S)[nH]c2nc3c(c(-c4ccc(Cl)cc4)c12)CCCC3 | – | 14 | – | 13 | 14 | – | – | 13 | – | – |
| O=c1c2c(-c3ccccc3)c3c(nc2nc2n(-c4ccccc4)nc(-c4ccccc4)n12)CCCC3 | 8.89 | – | 11.62 | – | – | 4.6 | 11.88 | – | 9.84 | – |
